Assay results from ChEMBL document CHEMBL4002637, “Synthesis, characterization, in vitro SAR and in vivo evaluation of N,N'bisnaphthylmethyl 2-alkyl substituted imidazolium salts against NSCLC” (Bioorg Med Chem Lett, 2017).
pIC50: −log10 of the molar value. Active and inactive are the calls of the source. No cut-off for these calls is given here.

Key:
A549 [1] = test: Antiproliferative activity against human A549 cells using 10% 2-HPbetaCD compound formulation after 72 hrs by MTT assay; format: functional, cell-based; settings: A549, 72 h
How it was run: (§1)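 MTT anti-proliferation on NSCLC lines. Compounds dissolved in DMSO, diluted with water to 1% DMSO, then into growth medium (max 0.032% DMSO on cells); or dissolved in 10% (w/v) 2-HPβCD in water, then diluted (max 0.008% w/w 2-HPβCD in wells; vehicle controls at 0.008%). IC50 = concentration giving 50% loss of viability versus control cells. Cisplatin dissolved in water with stirring.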

[2] = Solubility of the compound in 1% DMSO/water solution; format: physicochemical; settings: buffer
NCI-H460 [3] = test: Antiproliferative activity against human NCI-H460 cells using 10% 2-HPbetaCD compound formulation after 72 hrs by MTT assay; format: functional, cell-based; settings: NCI-H460, 72 h; how it was run: as §1
NCI-H522 = test: Growth inhibition of human NCI-H522 cells after 24 hrs by SRB assay; format: functional; settings: NCI-H522, 24 h; for CC50: read-out: LC50 (the source's name)
HCC827 [4] = test: Antiproliferative activity against human HCC827 cells using 10% 2-HPbetaCD compound formulation after 72 hrs by MTT assay; format: functional, cell-based; settings: HCC827, 72 h; how it was run: as §1
[5] = Solubility of the compound in 10% 2-HPbetaCD/water solution; format: physicochemical
NCI-H322M [6] = test: Growth inhibition of human NCI-H322M cells after 24 hrs by SRB assay; format: functional
HCC827 [7] = test: Antiproliferative activity against human HCC827 cells using 1% DMSO/water compound formulation after 72 hrs by MTT assay; format: functional, cell-based; settings: HCC827, 72 h; how it was run: as §1
A549 [8] = test: Growth inhibition of human A549 cells assessed as cell growth at 10 uM after 24 hrs by SRB assay relative to control; format: functional; settings: A549, 24 h, read-out: Activity
How it was run: (§2)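 NCI DTP one-dose screen: cells plated at density set by doubling rate, incubated overnight, then exposed to compound at 10 μM for 24 hours. Growth percentage from protein density at end versus start of experiment, relative to initial cell number.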

NCI-H1975 [9] = test: Antiproliferative activity against human NCI-H1975 cells using 10% 2-HPbetaCD compound formulation after 72 hrs by MTT assay; format: functional, cell-based; settings: NCI-H1975, 72 h; how it was run: as §1
EKVX [10] = test: Growth inhibition of human EKVX cells assessed as cell growth at 10 uM after 24 hrs by SRB assay relative to control; format: functional; settings: read-out: Activity; how it was run: as §2
[11] = Aqueous solubility of the compound in water; format: physicochemical; settings: buffer
NCI-H322M [12] = test: Growth inhibition of human NCI-H322M cells assessed as cell growth at 10 uM after 24 hrs by SRB assay relative to control; format: functional; settings: read-out: Activity; how it was run: as §2
HOP-92 [13] = test: Growth inhibition of human HOP92 cells after 24 hrs by SRB assay; format: functional; settings: HOP-92, 24 h; for CC50: read-out: LC50 (the source's name)
A549 [14] = test: Growth inhibition of human A549 cells after 24 hrs by SRB assay; format: functional; settings: A549, 24 h; for CC50: read-out: LC50 (the source's name)
NCI-H226 [15] = test: Growth inhibition of human NCI-H226 cells after 24 hrs by SRB assay; format: functional; settings: NCI-H226, 24 h
HOP-92 [16] = test: Growth inhibition of human HOP92 cells assessed as cell growth at 10 uM after 24 hrs by SRB assay relative to control; format: functional; settings: HOP-92, 24 h, read-out: Activity; how it was run: as §2
NCI-H23 [17] = test: Growth inhibition of human NCI-H23 cells assessed as cell growth at 10 uM after 24 hrs by SRB assay relative to control; format: functional; settings: NCI-H23, 24 h, read-out: Activity; how it was run: as §2
NCI-H1975 [18] = test: Antiproliferative activity against human NCI-H1975 cells using 1% DMSO/water compound formulation after 72 hrs by MTT assay; format: functional, cell-based; settings: NCI-H1975, 72 h; how it was run: as §1
NCI-H226 [19] = test: Growth inhibition of human NCI-H226 cells assessed as cell growth at 10 uM after 24 hrs by SRB assay relative to control; format: functional; settings: NCI-H226, 24 h, read-out: Activity; how it was run: as §2
HOP-62 [20] = test: Growth inhibition of human HOP62 cells after 24 hrs by SRB assay; format: functional; settings: HOP-62, 24 h
A549 [21] = test: Antiproliferative activity against human A549 cells using 1% DMSO/water compound formulation after 72 hrs by MTT assay; format: functional, cell-based; settings: A549, 72 h; how it was run: as §1
NCI-H460 [22] = test: Growth inhibition of human NCI-H460 cells after 24 hrs by SRB assay; format: functional; settings: NCI-H460, 24 h; for CC50: read-out: LC50 (the source's name)
EKVX [23] = test: Growth inhibition of human EKVX cells after 24 hrs by SRB assay; format: functional
NCI-H460 [24] = test: Growth inhibition of human NCI-H460 cells assessed as cell growth at 10 uM after 24 hrs by SRB assay relative to control; format: functional; settings: NCI-H460, 24 h, read-out: Activity; how it was run: as §2
NCI-H460 [25] = test: Antiproliferative activity against human NCI-H460 cells using 1% DMSO/water compound formulation after 72 hrs by MTT assay; format: functional, cell-based; settings: NCI-H460, 72 h; how it was run: as §1
HOP-62 [26] = test: Growth inhibition of human HOP62 cells assessed as cell growth at 10 uM after 24 hrs by SRB assay relative to control; format: functional; settings: HOP-62, 24 h, read-out: Activity; how it was run: as §2
NCI-H23 [27] = test: Growth inhibition of human NCI-H23 cells after 24 hrs by SRB assay; format: functional; settings: NCI-H23, 24 h; for CC50: read-out: LC50 (the source's name)
NCI-H460 [28] = test: Disruption of mitochondrial membrane potential in human NCI-H460 cells at 98 uM up to 1 hr by JC1/DAPI staining based confocal microscopic method; format: functional, cell-based
NCI-H460 [29] = test: Induction of apoptosis in human NCI-H460 cells assessed as cell shrinkage up to 1 hr by Annexin V-FITC/propidium iodide staining based fluorescence microscopic method; format: functional
NCI-H460 [30] = test: Induction of apoptosis in human NCI-H460 cells assessed as cell rounding up to 1 hr by Annexin V-FITC/propidium iodide staining based fluorescence microscopic method; format: functional
NCI-H460 [31] = test: Induction of apoptosis in human NCI-H460 cells assessed as cell detachment up to 1 hr by Annexin V-FITC/propidium iodide staining based fluorescence microscopic method; format: functional

## CCCc1n(Cc2ccc3ccccc3c2)cc[n+]1Cc1ccc2ccccc2c1.[Br-]
A549 [1]
  pIC50: 5.55
[2]
  solubility: Soluble
NCI-H460 [3]
  pIC50: 5.67
NCI-H522
  GI50: 0.378 µM
  TGI: 1.68 µM
  CC50: 4.92 µM
HCC827 [4]
  pIC50: 5.90
[5]; buffer
  solubility: > 4400 µg/mL
NCI-H322M [6]
  GI50: 1.96 µM
  LC50 (lethal concentration 50%): 23.8 µM
  TGI: 6 µM
HCC827 [7]
  pIC50: 5.84
A549 [8]
  growth at 10 µM: 31.6%
NCI-H1975 [9]
  pIC50: 6.20
EKVX [10]
  growth at 10 µM: 21.1%
[11]
  solubility: < 500 µg/mL
NCI-H322M [12]
  growth at 10 µM: 23.2%
HOP-92 [13]
  GI50: 0.863 µM
  TGI: 2.66 µM
  CC50: 7.58 µM
A549 [14]
  GI50: 2.67 µM
  TGI: 12.1 µM
  CC50: 60.3 µM
NCI-H226 [15]
  GI50: 1.31 µM
  LC50: > 100 µM
  TGI: 3.92 µM
HOP-92 [16]
  growth at 10 µM: -38.3%
NCI-H23 [17]
  growth at 10 µM: -28.2%
NCI-H1975 [18]
  pIC50: 6.07
NCI-H226 [19]
  growth at 10 µM: 0.23%
HOP-62 [20]
  GI50: 1.26 µM
  LC50: 6.19 µM
  TGI: 2.8 µM
A549 [21]
  pIC50: 5.53
NCI-H460 [22]
  GI50: 1.22 µM
  TGI: 3.01 µM
  CC50: 7.44 µM
EKVX [23]
  GI50: 1.71 µM
  LC50: 60.5 µM
  TGI: 11.4 µM
NCI-H460 [24]
  growth at 10 µM: 3.26%
NCI-H460 [25]
  pIC50: 5.72
HOP-62 [26]
  growth at 10 µM: 5.82%
NCI-H23 [27]
  GI50: 0.521 µM
  TGI: 2.51 µM
  CC50: 9.77 µM

## CC(C)c1n(Cc2ccc3ccccc3c2)cc[n+]1Cc1ccc2ccccc2c1.[Br-]
A549 [1]
  pIC50: 5.67
[2]
  solubility: Soluble
NCI-H460 [3]
  pIC50: 6.07
HCC827 [4]
  pIC50: 5.94
[5]; 10% 2-HPbetaCD/water solution, read-out: solubility
  solubility: > 4400 µg/mL
HCC827 [7]
  pIC50: 5.89
NCI-H1975 [9]
  pIC50: 6.21
[11]
  solubility: < 500 µg/mL
NCI-H1975 [18]
  pIC50: 6.16
A549 [21]
  pIC50: 5.60
NCI-H460 [25]
  pIC50: 6.04

## N#CC(C#N)=NNc1cccc(Cl)c1
NCI-H460 [28]
  Activity: Active

## Clc1c(Cl)[n+](Cc2ccc3ccccc3c2)cn1Cc1ccc2ccccc2c1
NCI-H460 [29]
  Activity: Active
NCI-H460 [30]
  Activity: Active
HCC827 [7]
  pIC50: 5.22
NCI-H460 [31]
  Activity: Active
NCI-H1975 [18]
  pIC50: 5.30
A549 [21]
  pIC50: 5.05
NCI-H460 [25]
  pIC50: 5.30

## CCCCc1n(Cc2ccc3ccccc3c2)cc[n+]1Cc1ccc2ccccc2c1.[Br-]
A549 [1]
  pIC50: 5.49
[2]
  solubility: Soluble
NCI-H460 [3]
  pIC50: 5.61
HCC827 [4]
  pIC50: 5.66
[5]; buffer
  solubility: > 4400 µg/mL
NCI-H322M [6]
  GI50: 1.38 µM
  TGI: 2.75 µM
HCC827 [7]
  pIC50: 5.58
A549 [8]
  growth at 10 µM: 29.8%
NCI-H1975 [9]
  pIC50: 5.99
EKVX [10]
  growth at 10 µM: 14.4%
[11]
  solubility: < 500 µg/mL
NCI-H322M [12]
  growth at 10 µM: 23.3%
HOP-92 [16]
  growth at 10 µM: -38.2%
NCI-H23 [17]
  growth at 10 µM: -23.8%
NCI-H1975 [18]
  pIC50: 5.76
NCI-H226 [19]
  growth at 10 µM: -0.47%
A549 [21]
  pIC50: 5.46
NCI-H460 [24]
  growth at 10 µM: -13.1%
NCI-H460 [25]
  pIC50: 5.58
HOP-62 [26]
  growth at 10 µM: -2.71%
NCI-H23 [27]
  GI50: 0.793 µM
  TGI: 2.31 µM
  CC50: 5.85 µM

## Cc1n(Cc2ccc3ccccc3c2)cc[n+]1Cc1ccc2ccccc2c1.[Br-]
A549 [1]
  pIC50: 5.46
[2]
  solubility: Soluble
NCI-H460 [3]
  pIC50: 5.57
NCI-H522
  GI50: 0.256 µM
  TGI: 1.81 µM
  CC50: 6.72 µM
HCC827 [4]
  pIC50: 5.70
[5]; buffer
  solubility: > 4400 µg/mL
NCI-H322M [6]
  GI50: 2.46 µM
  LC50 (lethal concentration 50%): 32.9 µM
  TGI: 10.4 µM
HCC827 [7]
  pIC50: 5.63
A549 [8]
  growth at 10 µM: 42.3%
NCI-H1975 [9]
  pIC50: 6.12
EKVX [10]
  growth at 10 µM: 47%
[11]
  solubility: < 500 µg/mL
NCI-H322M [12]
  growth at 10 µM: 48.9%
HOP-92 [13]
  GI50: 0.673 µM
  TGI: 3.64 µM
  CC50: 26.4 µM
A549 [14]
  GI50: 3.81 µM
  TGI: 21.3 µM
  CC50: 66.1 µM
NCI-H226 [15]
  GI50: 1.85 µM
  LC50: 64.1 µM
  TGI: 10.4 µM
HOP-92 [16]
  growth at 10 µM: -20.3%
NCI-H23 [17]
  growth at 10 µM: 5.53%
NCI-H1975 [18]
  pIC50: 6.08
NCI-H226 [19]
  growth at 10 µM: 19%
HOP-62 [20]
  GI50: 1.6 µM
  LC50: 45.3 µM
  TGI: 8.35 µM
A549 [21]
  pIC50: 5.47
NCI-H460 [22]
  GI50: 1.59 µM
  TGI: 10.7 µM
  CC50: 44 µM
EKVX [23]
  GI50: 2.32 µM
  LC50: 52.4 µM
  TGI: 17.1 µM
NCI-H460 [24]
  growth at 10 µM: 9.12%
NCI-H460 [25]
  pIC50: 5.60
HOP-62 [26]
  growth at 10 µM: 18%
NCI-H23 [27]
  GI50: 0.717 µM
  TGI: 2.93 µM
  CC50: 10.4 µM
